For 30 compounds, Kd, Activity and IC50 results are on record in ChEMBL document CHEMBL3425405, “Discovery of Small Molecules for Up-Regulating the Translation of Antiamyloidogenic Secretase, a Disintegrin and Metalloproteinase 10 (ADAM10), by Binding to the G-Quadruplex-Forming Sequence in the 5' Untranslated Region (UTR) of Its mRNA” (J Med Chem, 2015).

pKd: −log10 of the molar value. Calls of active or inactive are those of the source. The calls are words filed in the database; no cut-off is given here. A value given as a limit tells only on which side of the number the result lay.

Data set [1] can be described thus: Binding affinity to 5'-end biotinylated ADAM10 A10-RNA QGRS (unknown origin) by surface plasmon resonance assay method. Summed up:
(§1)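 SPR with 5′-biotinylated A10-RNA-Wt or A10-RNA-Mut immobilized on a neutravidin chip in running buffer (50 mM Tris-HCl pH 7.5, 100 mM KCl). Ligand serial dilutions in running buffer injected at 20 μL/min for association, then dissociation. Chip regenerated with 50 mM NaOH between runs.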

Data set [2] is described as follows: Binding affinity to 5'-end biotinylated ADAM10 A10-mutant RNA QGRS (unknown origin) by surface plasmon resonance assay method. The method, boiled down: as §1
Background: Surface plasmon resonance follows binding to a sensor surface in real time, without labels.

Another data set has as its system HeLa. The data set is described as follows: Binding affinity to ADAM10 A10-RNA QGRS (unknown origin) transfected in human HeLa cells assessed as increase in ADAM10 translation efficiency at 2 uM after 24 hrs by Renilla/firefly dual luciferase reporter assay. The class given is cell-based. The method, boiled down: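 HeLa cells transfected with 0.8 μg A10-Wt, A10-Mut or A10-Del plasmid (G-quadruplex motif upstream of Renilla in psiCHECK-2). Screening: 24 h at a single 2 μM concentration. Follow-up: plasmid for 12 h, then 0, 0.5, 1 or 2.5 μM for 24 h. Renilla normalized to firefly, relative to untreated control; mean ± SD of three independent measurements.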
(Reporter assays use an easily measured gene product as a stand-in for the process of interest.)

Data set [3] can be described thus: Toxicity against human HeLa cells assessed as reduction in cell viability after 24 hrs by MTT assay. The class given is cell-based. (In general: Tetrazolium assays rely on reduction of a dye to a coloured formazan, in cell work by metabolically active cells.)
Data set [4] is described as follows: Toxicity against APP expressing HEK cells assessed as reduction in cell viability after 48 hrs by MTT assay. The class given is cell-based, HEK293. To be noted: human.

Regarding `CCn1c2ccccc2c2cc(/C=C/c3ccc4ccccc4n3)ccc21`, the negative-log Kd (pKd) in data set [1] is under 4.30. The result in data set [2] was inactive.

In the case of `CN1CCN(c2cc(/C=C/c3cc4ccccc4[nH]3)[n+](C)c3ccccc23)CC1`, in the data set on HeLa, the Activity worked out at 116%. Also, the pKd in data set [1] was 5.74. For the same compound, the IC50 at 24 h in data set [3] was over 50 µM. Besides, the result in data set [2] was inactive. The IC50 at 48 h in data set [4] is 18.6 µM.

In turn, `CCn1c2ccccc2c2cc(/C=C/c3cc(N4CCN(CCO)CC4)c4ccccc4[n+]3C)ccc21` had a pKd in data set [1] of 4.49. Further, in data set [2], the result was inactive.

The compound `CCn1c2ccccc2c2cc(/C=C/c3cc(N4CCN(CCN(C)C)CC4)c4ccccc4[n+]3C)ccc21` had a pKd in data set [1] of under 4.30. For the same compound, in data set [2], the outcome was inactive.

For `CN1CCN(c2cc(/C=C/c3cc([N+](=O)[O-])ccc3O)[n+](C)c3ccccc23)CC1`, in the data set with HeLa, the Activity was found to be 98.7%. This compound showed a negative-log Kd (pKd) in data set [1] of 4.79. Moreover, the IC50 at 24 h in data set [3] is over 50 µM. For the same compound, the outcome in data set [2] was inactive. The 50% inhibitory concentration (IC50) at 48 h in data set [4] was 21.5 µM.

For the compound `CCn1c2ccccc2c2cc(/C=C/c3cc(N4CCN(CCCN(C)C)CC4)c4ccccc4[n+]3C)ccc21`, in data set [1], the pKd was 4.35. Besides, the outcome in data set [2] was inactive.

With `C[n+]1c(/C=C/c2cc([N+](=O)[O-])ccc2O)cc(N2CCCCC2)c2ccccc21`, the pKd in data set [1] was under 4.30. Besides, the result in data set [2] was inactive.

For the compound `COc1cc(/C=C/c2cc(N3CCN(C)CC3)c3ccccc3[n+]2C)ccc1F`, in data set [1], the pKd was 4.93. In data set [2], the outcome was inactive.

For `C[n+]1c(/C=C/c2cc3ccccc3[nH]2)ccc2ccccc21`, in the data set on HeLa, the Activity came to 119%. Also, the pKd in data set [1] is 5.47. In addition, in data set [3], the IC50 at 24 h is over 50 µM. For the same compound, in data set [2], the result was inactive. In data set [4], the concentration for half-maximal inhibition (IC50) at 48 h was determined as 12.4 µM.

`COc1cc(/C=C/c2cc(N3CCN(C)CC3)c3ccccc3[n+]2C)cc(OC)c1O`: the Activity in the data set with HeLa is 108%. Besides, the pKd in data set [1] is 4.78. Also, in data set [3], the half-inhibitory concentration (IC50) at 24 h is over 50 µM. Further, the outcome in data set [2] was inactive. Further, the concentration for half-maximal inhibition (IC50) at 48 h in data set [4] is 25.8 µM.

As to `CCn1c2ccccc2c2cc(/C=C/c3cc(N4CCCCC4)c4ccccc4[n+]3C)ccc21`, in data set [1], the pKd was under 4.30. For the same compound, in data set [2], the outcome was inactive.

In data set [1], `COc1cc(/C=C/c2ccc3ccccc3[n+]2C)ccc1F` had a pKd of 4.74. Moreover, the outcome in data set [2] was inactive.

The compound `C[n+]1c(/C=C/c2cc([N+](=O)[O-])ccc2O)cc(N2CCOCC2)c2ccccc21` showed a pKd in data set [1] of under 4.30. Moreover, the IC50 at 24 h in data set [3] turned out to be 17.3 µM. In data set [2], the outcome was inactive.

For `CCn1c2ccccc2c2cc(/C=C/c3cc(N4CCCCC4)c4ccccc4n3)ccc21`, the pKd in data set [1] is under 4.30. The outcome in data set [2] was inactive.

In the case of `CN1CCN(c2cc(/C=C/c3ccc(O)cc3)[n+](C)c3ccccc23)CC1`, the pKd in data set [1] is 5.08. Besides, in data set [2], the result was inactive.

For `C[n+]1c(/C=C/c2ccc(N3CCOCC3)cc2)ccc2ccccc21`, the Activity in the data set with HeLa worked out at 92%. The same compound had a pKd in data set [1] of 4.80. In addition, the IC50 at 24 h in data set [3] is 43.4 µM. For the same compound, the result in data set [2] was inactive. For the same compound, the IC50 at 48 h in data set [4] is 23.3 µM.

Turning to `CN1CCN(c2cc(/C=C/c3ccccc3)[n+](C)c3ccccc23)CC1`, the Activity with HeLa was 91.5%. The compound further gave a pKd in data set [1] of 4.48. Moreover, the IC50 at 24 h in data set [3] is over 50 µM. Also, in data set [2], the outcome was inactive. The IC50 at 48 h in data set [4] turned out to be 36.3 µM.

In turn, `COc1cc(/C=C/c2cc(N3CCCCC3)c3ccccc3[n+]2C)cc(OC)c1O` gave a pKd in data set [1] of 4.60. For the same compound, the outcome in data set [2] was inactive.

The compound `C[n+]1c(/C=C/c2cc([N+](=O)[O-])ccc2O)ccc2ccccc21` had a pKd in data set [1] of 4.33. The outcome in data set [2] was inactive.

For the compound `COc1cc(/C=C/c2ccc3ccccc3[n+]2C)ccc1N1CCOCC1`, the Activity in the data set with HeLa is 102%. In data set [1], this compound had a negative-log Kd (pKd) of 4.55. In addition, the IC50 at 24 h in data set [3] was 32.8 µM. The outcome in data set [2] was inactive. For the same compound, in data set [4], the IC50 at 48 h came out at 49.1 µM.

Consider `CN1CCN(c2cc(/C=C/c3ccc(N4CCOCC4)cc3)nc3ccccc23)CC1`, for which, in data set [1], the pKd is 4.32. Also, in data set [2], the result was inactive.

On to `CN1CCN(c2cc(/C=C/c3ccc(N4CCOCC4)cc3)[n+](C)c3ccccc23)CC1`, for which the Activity in the data set on HeLa turned out to be 137%. Besides, in data set [1], the pKd was 5.59. In addition, the half-inhibitory concentration (IC50) at 24 h in data set [3] is over 50 µM. In addition, the outcome in data set [2] was inactive. In data set [4], the IC50 at 48 h was found to be 29.3 µM.

In data set [1], `COc1cc(/C=C/c2cc(N3CCN(C)CC3)c3ccccc3[n+]2C)cc(OC)c1OC` showed a pKd of 4.96. Besides, the result in data set [2] was inactive.

As to `COc1cc(/C=C/c2ccc3ccccc3[n+]2C)cc(OC)c1OC`, in data set [1], the pKd was 5.03. Besides, the outcome in data set [2] was inactive.

`COc1cc(/C=C/c2ccc3ccccc3[n+]2C)cc(OC)c1O` had a pKd in data set [1] of 4.69. Besides, the result in data set [2] was inactive.

`COc1cc(/C=C/c2cc(N3CCN(C)CC3)c3ccccc3[n+]2C)ccc1N1CCOCC1` gave a pKd in data set [1] of 4.48. The result in data set [2] was inactive.

In the case of `C[n+]1c(/C=C/c2ccccc2)ccc2ccccc21`, the Activity with HeLa worked out at 101%. In data set [1], this compound had a pKd of under 4.30. Also, the IC50 at 24 h in data set [3] was over 50 µM. For the same compound, the result in data set [2] was inactive. Also, the IC50 at 48 h in data set [4] was over 50 µM.

`C[n+]1c(/C=C/c2ccc(O)cc2)ccc2ccccc21`: in data set [1], the pKd was 4.80. Further, the result in data set [2] was inactive.

In data set [1], `COc1cc(/C=C/c2cc(N3CCOCC3)c3ccccc3[n+]2C)cc(OC)c1O` showed a pKd of 4.57. Besides, in data set [2], the result was inactive.

In the case of `CCn1c2ccccc2c2cc(/C=C/c3cc(N4CCN(C)CC4)c4ccccc4n3)ccc21`, the pKd in data set [1] is under 4.30. In addition, the result in data set [2] was inactive.

As usually defined, the pKd is the Kd on a negative log10 scale, so that one unit is a factor of ten. A low value points to a large Kd. The IC50 is the point on the concentration scale where inhibition reaches its midpoint.
